Runt-CBFb FRET – inhibitors of RUNX1 Runt–CBFb binding, primary screen, biochemical, FRET, Cerulean-Runt, Venus-CBFb, uHTS. Cerulean-Runt/Venus-CBFb FRET ratio 530/480, 1 h. hit rate 0.46% among 220,000. inhibition, % at 20 µM;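 active = inhibition over about 50% at 20 µM in the single-dose screen, limit read from the data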;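 also: 0% = DMSO wells and 100% = excess unlabeled CBFb competitor control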
Target sequence (Q01196 whole entry, looked up): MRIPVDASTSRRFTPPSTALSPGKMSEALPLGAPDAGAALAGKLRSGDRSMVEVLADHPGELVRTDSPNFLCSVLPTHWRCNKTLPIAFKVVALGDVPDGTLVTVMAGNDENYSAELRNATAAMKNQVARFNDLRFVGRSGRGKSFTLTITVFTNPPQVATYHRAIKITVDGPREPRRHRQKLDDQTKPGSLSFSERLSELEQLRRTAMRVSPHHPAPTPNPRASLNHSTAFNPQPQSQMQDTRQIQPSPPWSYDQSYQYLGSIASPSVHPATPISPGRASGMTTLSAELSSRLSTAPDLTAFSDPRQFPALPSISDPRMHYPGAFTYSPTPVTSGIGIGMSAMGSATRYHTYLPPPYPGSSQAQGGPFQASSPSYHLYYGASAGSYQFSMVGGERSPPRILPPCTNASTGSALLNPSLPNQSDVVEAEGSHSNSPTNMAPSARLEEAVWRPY
Target sequence (Q13951 whole entry, looked up): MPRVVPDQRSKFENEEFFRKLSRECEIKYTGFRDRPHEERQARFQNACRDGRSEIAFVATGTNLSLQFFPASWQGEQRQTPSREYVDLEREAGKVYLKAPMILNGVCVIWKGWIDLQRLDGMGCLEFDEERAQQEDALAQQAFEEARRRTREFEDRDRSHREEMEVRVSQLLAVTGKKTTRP
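Buffer or medium: Tris pH 7.5 buffer with BSA. Assay system: Cerulean-labeled Runt domain protein. Amount: each fluorescent fusion protein 100 nM. Read-out basis: loss of energy transfer signal. Incubation: 1 h compound exposure, room temperature. Probe or stimulus: Venus-CBFb binding partner, 100 nM. Detection: FRET, excitation 422 nm, emission at 530 and 480 nm.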
MEX-5 binding – MEX-5 zinc finger RNA-binding disruptors – biochemical, C. elegans, fluorescence polarization, MLPCN library, primary screen. Zinc finger protein mex-5 (Caenorhabditis elegans), Q9XUB2. MEX-5/FITC-TCR2 RNA binding; active compounds read low. activity score (negative = inhibition of binding), % at 10 µM. hit rate 0.38% among 300,000. AID 1832, 2009;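 active = inhibition past about -25% in most replicates, and total fluorescence under double the plate's negative control median, limit read from the data; inconclusive = replicates evenly split on the limit, or fluorescence at least double controls; inactive = too little inhibition in most replicates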;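 also: 0% = DMSO and -100% = 5 µM competing unlabeled TCR2 RNA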
Runt-SMMHC FRET – inhibitors of RUNX1 Runt–CBFb-SMMHC binding, primary screen, biochemical, FRET, Cerulean-Runt, Venus-CBFb-SMMHC, uHTS. Runt-related transcription factor 1 (Homo sapiens) + Core-binding factor subunit beta …. Cerulean-Runt/Venus-CBFb-SMMHC FRET ratio 530/480, 1 h. inhibition, % at 20 µM. hit rate 0.74% among 220,000. AID 1434, 2008;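 active = mean inhibition across duplicate retests at 20 µM reaching about 50%, limit read from the data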;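 also: 0% = DMSO wells and 100% = wells with excess untagged CBFb-SMMHC; inhibitors lower the FRET ratio by blocking Runt binding to CBFb-SMMHC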
EBV gp42 block – Epstein-Barr virus gp42 inhibitors, primary screen, biochemical, uHTS, fluorescence polarization; Fluorescence polarization binding assay, mP read-out; inhibition, % (tested at 21.74 µM); hit rate 0.42% among 220,000; Glycoprotein 42 (Epstein-Barr virus (strain AG876)), Q1HVG2; AID 1085, 2008; in the data active = inhibition above about 50%
LANA-H2A inh – blockers of LANA interaction with H2A/H2B – biochemical, FP readout, HTS, primary screen; hit rate 0.6% among 320,000; Protein LANA1 (Human herpesvirus 8 type P (isolate GK18)), Q9QR71; cell-free LANA-H2A/H2B peptide, fluorescence polarization; inhibition, % (test concentration not listed); AID 2629, 2010; in the data active = inhibition mostly above about 10%, no sharp cut-off; inactive = mostly below about 6.7%
RanGTP-Imp inh – inhibitors of RanGTP-importin-beta interaction, primary screen, biochemical, FRET, CFP-Ran, YFP-importin-beta, homogeneous | hit rate 1.1% among 300,000 | Ran GTPase (GTP-bound) - importin-beta complex | AID 2216, 2009 | inhibition, % (test concentration not listed) | cell-free CFP-Ran/YFP-importin-beta FRET ratio;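 active = more than half of the replicate wells show a fall in the fluorescence ratio signal beyond about 16%, limit read from the data, passing the limit was not always enough; inconclusive = exactly half of the replicate wells pass the set limit; inactive = fewer than half of replicates pass the limit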;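 also: 0% = DMSO wells and 100% = Ran loaded with GDP instead of GTP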
Numbers without * were called inactive; i = inactive; u = inconclusive; x = no result shown; + = active, no number. A selection: hits, their analogues and other compounds. The true share with any hit is near 2.4%.

SMILES | Runt-CBFb FRET | MEX-5 binding | Runt-SMMHC FRET | EBV gp42 block | LANA-H2A inh | RanGTP-Imp inh
CCC(C)[C@H]1CNC(=S)N1CCC12CC3CC(CC(C3)C1)C2 (stereo partly drawn) | -2 | -3 | -2 | -6 | 16* | 1
CC1CCC(C(C)C)C2=C1C(C#N)(C#N)C(C#N)(C#N)C(c1ccccc1)N2 (stereo not drawn) | 8 | x | -3 | -2 | 4 | -4
Cc1nn(C(=O)c2c([N+](=O)[O-])cnn2C)c(C)c1Cl | -5 | -3 | 3 | -8 | -57 | 4
Nc1cc(N)nc(SCc2cc(=O)oc3cc4c(cc23)CCC4)n1 | 0 | 4 | -2 | 8 | -5 | 31*
N#CCc1c(C#N)c(N)nc(Nc2ccccc2)c1C#N | 2 | 0 | 20 | 4 | 3 | 4
Cc1cccc(-n2c3nc(=O)[nH]c(=O)c-3cc3cc([N+](=O)[O-])ccc32)c1 | 21 | 1 | 55* | -8 | -3 | 2
CCN(CC)C(=O)c1ccc(S(=O)(=O)c2ccccc2)cc1 | x | 1 | x | x | + | 2
COc1ccc(-c2cc(C(F)F)n3ncc(C(=O)NCC4CCCO4)c3n2)cc1 (stereo not drawn) | 18 | 0 | 62* | -5 | 2 | 58*
O=C(Oc1cccccc1=O)c1ccccc1 | 3 | 0 | 0 | -6 | 2 | 63*
N#Cc1cc2ccc(N3CCOCC3)cc2cc1C#N | 3 | -4 | -10 | x | -2 | 35*
CC(O)c1ccc(Oc2cnccn2)cc1 (stereo not drawn) | x | 2 | x | x | -7 | -3
CC(C)OC(=O)CC(=O)c1sc2nc3c(cc2c1N)CN(C)CC3 | 7 | -31* | -62 | 69* | 74* | 8
COc1ccc(S(=O)(=O)N2CCN(C(=O)C3CCCCC3)CC2)cc1 | x | 0 | x | x | -2 | -7
CCN(CC)c1ccc2cc(-c3nc4ccccc4[nH]3)c(=O)oc2c1 | 19 | u | 79* | 45 | 27* | 129*
O=C(Cc1ccccc1)NN1C(=O)C2C(C1=O)C1C=CC2C12CC2 (stereo not drawn) | -1 | 0 | 0 | -5 | 0 | 0
c1ccc(-c2nnc(-c3ccccn3)nn2)nc1 | x | -42* | x | x | -1 | 1
COc1cccc2c1NC(C(=O)O)C1CC=CC21 (stereo not drawn) | 19 | -76* | x | 63* | 7 | 5
COC(=O)c1nc2nc(-c3cccs3)cc(C(F)(F)F)n2n1 | 8 | -2 | 30 | -12 | 3 | 3
CC(O)CNc1nc2ccccc2n1CC(=O)N1CCN(Cc2ccccc2)CC1 (stereo not drawn) | 2 | 0 | -2 | -1 | 0 | -1
O=C(Nc1ccc([N+](=O)[O-])cc1Cl)c1cc(Cl)ccc1O | x | x | x | x | -3 | x
O=[N+]([O-])c1ccc(Cl)c2c1C1C=CCC1C(c1ccccn1)N2 (stereo not drawn) | -3 | -3 | -14 | -5 | 0 | 2
O=C(Nc1ccc(Cl)cc1)c1cc2c(cc1O)[nH]c1ccccc12 | 11 | -2 | 6 | -3 | 15 | -13
CC(=O)/C(N=Nc1nc2c([nH]1)c(=O)n(C)c(=O)n2C)=C(\C)O | -7 | -36* | -1 | 15 | 0 | 6
O=C(Nc1ccc2nc(-c3ccco3)c(-c3ccco3)nc2c1)N1CCN(c2ccccn2)CC1 | -30 | -30* | -93 | -3 | x | 33*
COc1ccc(C2=CC(c3ccc(Cl)cc3)n3cnnc3N2)cc1OC (stereo not drawn) | -24 | -11 | -157 | 55* | -1 | -1
SMILES | Runt-CBFb FRET | MEX-5 binding | Runt-SMMHC FRET | EBV gp42 block | LANA-H2A inh | RanGTP-Imp inh
CCOc1ccc(CNC(c2ccccc2)c2ccccc2)cc1 | x | 1 | x | x | -4 | 33*
COC(=O)C1=CN(C(C)C)C=C(C(=O)OC)C1c1cc(Br)c(OC)c(OC)c1 | 114* | -3 | 75* | -12 | -4 | 59*
Cc1ccc(S(=O)(=O)C(C#N)c2nc3ccccc3nc2N2CCN(C)CC2)cc1 (stereo not drawn) | 57* | 0 | 79* | -1 | 2 | 64*
CCN(CC)c1ccc2cc(-c3nc(-c4ccc(OC)cc4)cs3)c(=O)oc2c1 | 20 | x | 62* | 92* | 8 | x
Nc1cccc2c1C(=O)N(CC(=O)NC13CC4CC(CC(C4)C1)C3)C2=O | 20 | 0 | 93* | 64* | 2 | 5
COc1ccc(N=Nc2nc3cc(Br)c(Br)cc3n2C)c(OC)c1 | -40 | x | -179 | 118* | 102* | x
COCCCn1c(C(=O)NCCC2=CCCCC2)cc2c(=O)n3ccccc3nc21 | x | 1 | x | x | 5 | 2
Cc1cc2cc(C)c(NCCNC(=O)c3ccccc3Cl)nc2cc1C | -3 | -4 | -5 | -15 | 5 | u
O=C(Nc1nc2c(s1)CN(Cc1ccccc1)CC2)C1CCC1 | 42 | -1 | 130* | -13 | -1 | 2
Cc1c(C(=O)NNC(=O)c2csc(N3CCOCC3)n2)cccc1[N+](=O)[O-] | x | x | x | x | -4 | x
CCN(CC)Cc1c(C(=O)N/N=C/c2ccccn2)nnn1-c1nonc1N | x | 3 | x | x | -1 | 6
O=C(Nc1ncc2c(n1)CC(c1ccco1)CC2=O)c1ccccc1 (stereo not drawn) | 12 | 1 | 2 | -4 | 44* | 0
CC1CCCN(C(=O)/C(=C/c2ccco2)NC(=O)c2ccccc2)C1 (stereo not drawn) | x | 0 | x | x | -2 | -4
COc1ccccc1-n1c(SCC(=O)N2CCOCC2)nc2ccccc2c1=O | x | 3 | x | x | 2 | u
O=C(NCCCn1ccnc1)/C(=C\c1cccs1)NC(=O)c1cccs1 | 0 | 1 | -4 | -14 | -3 | 6
COc1cc(/C=C2\SC(=O)N(c3cccc(Cl)c3)C2=O)cc([N+](=O)[O-])c1O | 0 | x | -12 | 87* | x | x
Cc1ccc(CNC(=O)c2cnc(-c3ccccn3)nc2C(F)(F)F)cc1 | -2 | -1 | -1 | -17 | -6 | 6
COc1cc(-c2cc3nc4ccccc4n3c(N)c2C#N)cc(OC)c1OC | 7 | -1 | 15 | -8 | -1 | 25*
Oc1[nH]c2c(Cl)cc(Cl)cc2c1N=NC(=S)NCC1CCCO1 (stereo not drawn) | -4 | 1 | -3 | 1 | 3 | 1
CCOC(=O)C1CCCN(c2nc3ccccc3nc2C(C#N)C(=O)OCCOC)C1 (stereo not drawn) | -21 | 0 | -6 | -16 | 20* | 6
O=C(COc1ccc2c(c1)OCO2)Nc1ccccc1C(F)(F)F | -1 | -2 | 1 | 3 | -2 | 4
